Changes are numbered by the printed parent chain. In brackets after ≈: the same amount, converted by molar mass.
Key:
[1] = biological target: T1, Type-1 angiotensin II receptor (Homo sapiens, UniProt P30556); assay: Displacement of [125I]Sar1Ile8-Ang2 from angiotensin AT1 receptor after 180 mins by gamma counting
T1 sequence (P30556 whole entry): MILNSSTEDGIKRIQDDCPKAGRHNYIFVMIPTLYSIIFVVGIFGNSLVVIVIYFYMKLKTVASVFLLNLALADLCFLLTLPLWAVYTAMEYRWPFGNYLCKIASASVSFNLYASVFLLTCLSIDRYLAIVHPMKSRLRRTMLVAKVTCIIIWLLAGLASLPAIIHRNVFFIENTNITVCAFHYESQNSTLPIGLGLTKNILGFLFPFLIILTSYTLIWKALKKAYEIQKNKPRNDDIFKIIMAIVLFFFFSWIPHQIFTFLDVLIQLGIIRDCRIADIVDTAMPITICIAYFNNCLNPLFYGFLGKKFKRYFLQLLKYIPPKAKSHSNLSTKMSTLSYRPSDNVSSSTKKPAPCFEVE

[2] = Toxicity against Photobacterium phosphoreum expressing T3 mutation after 15 mins by Microtox assay; format: organism-based
Outline: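 Microtox test with luminescent Photobacterium phosphoreum. Samples were incubated with bacteria for 15 min before reading inhibition of bacterial luminescence, testing up to the saturated concentration level. LC50 is the concentration in water inhibiting 50% of the test batch.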

[3] = biological target: T2, Type-1 angiotensin II receptor (Oryctolagus cuniculus, UniProt P34976); assay: Antagonist activity at AT1 receptor in Japanese white rabbit thoracic aorta assessed as inhibition of […] contraction incubated 30 mins post KCl-induction for 1 hr; format: functional, tissue-based; conditions: read-out: pA2 (converted)
T2 sequence (P34976 whole entry): T1 sequence (P30556 whole entry) with I2M, V49A, I254V, I270V, R272H, R311K, T349S, A353V
Outline: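 Isolated rabbit aortic strips equilibrated 1 h with washes every 15 min. 67 mM KCl was given first to check tissue sensitivity and set the maximal contractile response. After a 30 min washout, test substances or their vehicles were added and contractile responses recorded.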

[4] = tested on: Rattus norvegicus; assay: Antihypertensive activity in non-fasted spontaneous hypertensive rat assessed as decrease in mean arterial blood pressure at 10 mg/kg, po by tail plethysmography relative to control; format: functional, Artery
Outline: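 Male SHR aged 19–21 weeks, conscious and unanesthetised, six per group; controls got vehicle at 10 mL/kg. […] Blood pressure and heart rate measured by tail plethysmography after a warming period; data given as means SEM.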

Row | Compound | IC50 [1] [nM] | LC50 at 0.25 h [2] [µg/mL] | Kb [3] [nM] | Activity [4] [mmHg]
1 | CCCc1nc2c(C)cc(C(=O)NCc3ccccc3OC)cc2n1Cc1ccc(-c2ccccc2-c2nnn[nH]2)cc1 | 19.7 | 66 (≈ 115 µM) |  | 
2 | CCCc1nc2c(C)cc(C(=O)NCCc3ccc(F)cc3)cc2n1Cc1ccc(-c2ccccc2-c2nnn[nH]2)cc1 | 209 | 60 (≈ 105 µM) |  | 
3 | CCCc1nc2c(C)cc(C(=O)NCc3ccc(OC)cc3)cc2n1Cc1ccc(-c2ccccc2-c2nnn[nH]2)cc1 | 119 | > 100 |  | 
4 | CCCc1nc2c(C)cc(C(=O)NCCc3ccccc3F)cc2n1Cc1ccc(-c2ccccc2-c2nnn[nH]2)cc1 | 37.6 | 17 (≈ 29.6 µM) |  | 
5 | CCCCc1nc(Cl)c(CO)n1Cc1ccc(-c2ccccc2-c2nn[nH]n2)cc1 [LOSARTAN] |  | 331 (≈ 783 µM) |  | 
6 | CCCc1nc2c(C)cc(-c3nc4ccccc4n3C)cc2n1Cc1ccc(-c2ccccc2C(=O)O)cc1 |  | 100 (≈ 194 µM) |  | 
7 | CCCc1nc2c(C)cc(C(=O)NCCc3ccc(OC)cc3)cc2n1Cc1ccc(-c2ccccc2-c2nnn[nH]2)cc1 | 22.5 | > 100 |  | 
8 | CCCc1nc2c(C)cc(C(=O)NCc3cccc(OC)c3)cc2n1Cc1ccc(-c2ccccc2-c2nnn[nH]2)cc1 | 78.3 | > 100 |  | 
9 | CCCc1nc2c(C)cc(C(=O)NCC(C)c3ccccc3)cc2n1Cc1ccc(-c2ccccc2-c2nnn[nH]2)cc1 (stereo not drawn) | 0.9 | > 100 | 1.7 | >30
10 | CCCc1nc2c(C)cc(C(=O)NCCc3cc(OC)ccc3OC)cc2n1Cc1ccc(-c2ccccc2-c2nnn[nH]2)cc1 | 78 | > 100 |  | 
11 | CCCc1nc2c(C)cc(C(=O)NCCc3ccccc3)cc2n1Cc1ccc(-c2ccccc2-c2nnn[nH]2)cc1 | 1.3 | > 100 | 4.79 | 
12 | CCCc1nc2c(C)cc(C(=O)NCc3ccccc3)cc2n1Cc1ccc(-c2ccccc2-c2nnn[nH]2)cc1 | 410 | 64 (≈ 118 µM) |  | 
13 | CCCc1nc2c(C)cc(C(=O)NCCc3ccc(OC)c(OC)c3)cc2n1Cc1ccc(-c2ccccc2-c2nnn[nH]2)cc1 | 3.7 | > 100 | 1.82 | 
14 | CCCc1nc2c(C)cc(C(=O)NCCc3cccc(OC)c3)cc2n1Cc1ccc(-c2ccccc2-c2nnn[nH]2)cc1 | 2.6 | > 100 | 14.8 | 
15 | CCCc1nc2c(C)cc(C(=O)NCc3ccc(OC)c(OC)c3)cc2n1Cc1ccc(-c2ccccc2-c2nnn[nH]2)cc1 | 96.8 | > 100 |  | 
